Laboratory results from publication PMC5693369 (Nature chemical biology, 2017).

How the values were obtained:
[1] = test system: human, monocyte-derived DCs; test: IL-10 production in R848-stimulated human DCs; assay type: cell-based; settings: human DCs from two independent donors, R848 stimulation
Method in brief: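 CD14+ monocytes enriched from healthy-donor buffy coats and cultured to DCs. On day 7, cells scraped and plated at 30,000/well, treated with a concentration series of test compound or DMSO (0.5%), then stimulated 18 h with R848 (2 μg/mL). Medium stored at −80 °C before IL-10 detection. n = 3 biological replicates per donor; two independent experiments.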

NF-κB = test: TF-seq pathway reporter assay in BMDMs, NF-κB; assay type: cell-based, mouse; settings: all stimuli tested
Method in brief: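 Bone-marrow macrophages grown in DMEM with 30% FBS and 10% L929-conditioned medium, transduced on day 4 with a pooled lentiviral sequencing-based reporter library, then frozen and thawed. Cells plated at 100,000/well and pretreated 24 h at 37 °C with test compound (0.1 or 5 μM) or DMSO (0.5%). Stimulated up to 3 h with a ten-ligand panel or Sendai virus (MOI 10). Reporter transcripts counted as unique tagged molecules by sequencing.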

[2] = test system: mouse bone-marrow-derived macrophages (BMDMs); test: IL-10 production in activated BMDMs; assay type: cell-based; settings: BMDMs activated with zymosan A or R848
Method in brief: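 Bone-marrow macrophages from C57BL/6 mice, treated 24 h with test compound or DMSO (0.5%), then stimulated 18 h with R848 (2 μg/mL) or zymosan A (4 μg/mL). IL-10 measured in culture medium.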

[3] = test system: bone-marrow-derived dendritic cells (BMDCs); test: IL-10 release, cytokines and viability in zymosan A-stimulated BMDCs; assay type: cell-based, mouse
[4] = molecular target: T1, recombinant cyclin C–CDK8 (Homo sapiens, UniProt P49336); test: CDK8 radiometric filter-binding kinase activity assay; assay type: biochemical; settings: read-out: inhibition of kinase activity of cyclin C–CDK8, IC50
Method in brief: (§1)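 Purified recombinant cyclin C–CDK8 or cyclin C–CDK19 incubated with a dilution series of test compound. Activity measured by radiometric filter binding as [γ-32P] transfer from ATP to recombinant RBER-IRStide substrate, relative to DMSO (1%) control. IC50 estimated by 4-parameter nonlinear regression.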

[5] = molecular target: recombinant cyclin C–CDK19 (Homo sapiens, UniProt Q9BWU1); test: CDK19 radiometric filter-binding kinase activity assay; assay type: biochemical; settings: read-out: inhibition of kinase activity of cyclin C–CDK19, IC50
Method in brief: as §1

STAT1–STAT2 = test: TF-seq pathway reporter assay in BMDMs, STAT1–STAT2; assay type: cell-based, mouse; settings: ~2 h after stimulation
[6] = molecular target: human cyclin C–CDK8 complex (Homo sapiens, UniProt P49336); test: Cyclin C-CDK8 LanthaScreen binding assay; settings: read-out: binding to cyclin C–CDK8, half-maximal inhibitory concentration (IC50)
Method in brief: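 Human cyclin C–CDK8 complex in a LanthaScreen binding format. Binding expressed as percent displacement of a dye-labelled probe from the CDK8 kinase domain.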

PI3KCG = PI3KCG (Homo sapiens, UniProt P48736); test: Kinase profiling, PI3KCG; assay type: binding; settings: both kinase profiling formats
Method in brief: (§2)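 Test compound screened at 1 μM against 414 kinases (LanthaScreen Eu binding, Adapta or Z-LYTE), scored as percent probe displacement or residual activity versus DMSO (0.5%). Also screened at 10 μM against 395 kinases by KINOMEscan active-site competitive binding, scored as percent displacement of a catalytic-site probe versus DMSO (0.5%).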

STAT1 = STAT1 phosphorylation in IFNγ-stimulated BMDCs; assay type: cell-based, mouse; settings: BMDCs pre-incubated with compound
Method in brief: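 BMDCs pre-incubated with test compound, then stimulated with recombinant murine IFNγ. Cells lysed in Tris pH 7.4 buffer with phosphatase and protease inhibitors, 1% Triton X-100 and 0.2% SDS; lysate clarified at 14,000 × g. 10–20 μg protein run on SDS–PAGE and blotted to PVDF. Probed for total STAT1 and p-STAT1 Tyr701 (1/1,000), β-actin; chemiluminescent detection.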

[7] = test system: bone-marrow-derived dendritic cells (BMDCs); test: Cytokine production in R848-stimulated BMDCs; assay type: cell-based, mouse; settings: for IL-10 upregulation in Ccnc Δ/Δ BMDCs: BMDCs lacking cyclin C; for IL-10 upregulation in Ccnc Δ/Δ BMDCs / IL-10 upregulation in Ccnc f/f BMDCs: R848; for IL-10 production: BMDCs, R848 stimulation; for IL-10 upregulation in Ccnc f/f BMDCs: control BMDCs
Method in brief: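 BMDCs from C57BL/6 bone marrow, pretreated 24 h with test compound or DMSO (0.5%), then given R848 (2 μg/mL) or zymosan A (4 μg/mL) for 18 h; some sets co-treated with T-5224 (100 μM). Cyclin C-deleted cells came from Ccnc f/f × Mx1-Cre mice given poly(I:C) 2.5 μg g−1 i.p. every other day for 3 d, with bone marrow taken 10 d later and deletion confirmed by PCR. Clarified medium assayed by cytometric bead array. n = 3–4 biological replicates; EC50 by 4-parameter regression.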

Il10 mRNA = Il10 mRNA levels after R848 stimulation; assay type: cell-based, mouse; settings: pretreatment, then R848 / microbial stimulation
PI3KC2A = PI3KC2A (Homo sapiens, UniProt O00443); test: Kinase profiling, PI3KC2A; assay type: binding; settings: both kinase profiling formats
Method in brief: as §2

c-Jun = c-Jun phosphorylation in R848-activated BMDCs; assay type: cell-based, mouse; settings: dCA pretreatment (100 nM; 18 h)
Method in brief: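 BMDCs pretreated with test compound, then activated with R848 for a time course. Lysates (10–20 μg protein) separated by SDS–PAGE, transferred to PVDF and immunoblotted for phospho-c-Jun Ser243 (1/1000) with chemiluminescent detection. Two independent experiments.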

[8] = molecular target: T1, recombinant cyclin C–CDK8; test: CDK8–c-Jun in vitro kinase reaction; assay type: biochemical; settings: in vitro kinase reaction with recombinant c-Jun
Method in brief: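 60 ng recombinant cyclin C–CDK8 and 60 ng recombinant human c-Jun pre-incubated 15 min with a dilution series of test compound. Reaction started with 20 μM ATP and run 30 min at 30 °C in 60 mM HEPES pH 7.5, 3 mM MgCl2, 3 mM MnCl2, 1.2 mM DTT, then EDTA-quenched. Read by SDS–PAGE and immunoblot for phospho-c-Jun Ser243; two independent experiments.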

T1 sequence (P49336 whole entry): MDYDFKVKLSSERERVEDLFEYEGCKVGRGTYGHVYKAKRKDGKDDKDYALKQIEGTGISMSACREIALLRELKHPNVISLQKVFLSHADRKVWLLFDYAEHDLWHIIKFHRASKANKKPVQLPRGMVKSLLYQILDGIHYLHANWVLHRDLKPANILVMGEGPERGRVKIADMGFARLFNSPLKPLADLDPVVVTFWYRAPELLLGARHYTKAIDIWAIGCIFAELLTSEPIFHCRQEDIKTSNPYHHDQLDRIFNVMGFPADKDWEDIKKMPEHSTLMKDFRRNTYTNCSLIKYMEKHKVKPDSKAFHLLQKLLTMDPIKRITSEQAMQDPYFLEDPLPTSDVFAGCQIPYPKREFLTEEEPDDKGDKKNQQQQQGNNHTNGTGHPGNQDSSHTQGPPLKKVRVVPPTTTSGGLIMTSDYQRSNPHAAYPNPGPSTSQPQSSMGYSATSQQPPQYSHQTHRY
T1 sequence (P24863 whole entry partner): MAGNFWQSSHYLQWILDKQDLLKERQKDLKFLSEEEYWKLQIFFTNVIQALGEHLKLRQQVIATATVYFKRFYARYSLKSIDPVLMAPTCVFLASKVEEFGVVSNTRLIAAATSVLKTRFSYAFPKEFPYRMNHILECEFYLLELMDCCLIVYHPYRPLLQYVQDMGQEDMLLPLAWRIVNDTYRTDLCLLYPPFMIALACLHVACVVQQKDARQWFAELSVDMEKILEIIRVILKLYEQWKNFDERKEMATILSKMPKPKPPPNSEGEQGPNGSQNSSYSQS
Sequence of PI3KC2A (O00443 whole entry): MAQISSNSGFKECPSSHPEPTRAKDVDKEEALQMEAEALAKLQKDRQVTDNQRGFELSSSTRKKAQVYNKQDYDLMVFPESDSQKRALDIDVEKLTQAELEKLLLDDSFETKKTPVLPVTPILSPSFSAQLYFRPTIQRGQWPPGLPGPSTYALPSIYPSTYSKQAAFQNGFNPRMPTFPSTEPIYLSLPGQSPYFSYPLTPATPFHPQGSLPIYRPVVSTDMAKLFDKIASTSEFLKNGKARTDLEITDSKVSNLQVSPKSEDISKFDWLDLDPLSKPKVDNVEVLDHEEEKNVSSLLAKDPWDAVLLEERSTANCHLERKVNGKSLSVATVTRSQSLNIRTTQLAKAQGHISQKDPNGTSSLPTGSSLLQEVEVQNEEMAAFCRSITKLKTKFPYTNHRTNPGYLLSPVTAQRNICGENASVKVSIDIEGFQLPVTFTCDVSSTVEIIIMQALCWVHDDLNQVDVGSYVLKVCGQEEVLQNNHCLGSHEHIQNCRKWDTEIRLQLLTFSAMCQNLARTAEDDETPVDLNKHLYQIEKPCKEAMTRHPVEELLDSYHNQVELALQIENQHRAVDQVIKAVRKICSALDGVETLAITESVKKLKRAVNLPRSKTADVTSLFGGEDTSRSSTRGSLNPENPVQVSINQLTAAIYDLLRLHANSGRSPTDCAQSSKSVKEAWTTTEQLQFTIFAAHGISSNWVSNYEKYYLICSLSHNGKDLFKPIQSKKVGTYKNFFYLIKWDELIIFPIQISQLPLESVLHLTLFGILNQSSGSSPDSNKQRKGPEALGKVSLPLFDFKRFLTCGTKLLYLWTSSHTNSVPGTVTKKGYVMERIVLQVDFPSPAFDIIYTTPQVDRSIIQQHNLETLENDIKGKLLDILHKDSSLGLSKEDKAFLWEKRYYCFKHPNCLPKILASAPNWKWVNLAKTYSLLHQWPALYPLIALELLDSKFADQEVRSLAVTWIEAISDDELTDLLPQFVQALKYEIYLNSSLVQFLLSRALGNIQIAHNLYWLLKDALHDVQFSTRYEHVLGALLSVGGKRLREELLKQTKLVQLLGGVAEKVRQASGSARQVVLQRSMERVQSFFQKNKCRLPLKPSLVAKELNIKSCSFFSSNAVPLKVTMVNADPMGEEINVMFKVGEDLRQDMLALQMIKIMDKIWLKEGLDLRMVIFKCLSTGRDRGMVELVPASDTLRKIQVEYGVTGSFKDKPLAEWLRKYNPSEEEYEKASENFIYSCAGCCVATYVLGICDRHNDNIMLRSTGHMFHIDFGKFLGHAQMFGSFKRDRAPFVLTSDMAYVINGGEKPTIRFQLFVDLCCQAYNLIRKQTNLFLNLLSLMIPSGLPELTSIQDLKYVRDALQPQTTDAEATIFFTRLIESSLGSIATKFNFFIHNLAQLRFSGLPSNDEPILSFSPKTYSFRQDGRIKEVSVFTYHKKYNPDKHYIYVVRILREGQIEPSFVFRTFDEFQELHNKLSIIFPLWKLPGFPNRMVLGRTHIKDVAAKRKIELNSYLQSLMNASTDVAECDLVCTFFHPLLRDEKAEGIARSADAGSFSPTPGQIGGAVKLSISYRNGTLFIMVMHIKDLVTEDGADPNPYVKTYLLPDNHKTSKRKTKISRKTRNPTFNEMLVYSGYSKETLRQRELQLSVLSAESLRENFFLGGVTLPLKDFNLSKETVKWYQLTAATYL
Sequence of human cyclin C–CDK8 complex (P49336 whole entry, the tested form may be a part): as the sequence (P49336 whole entry) above
Sequence of human cyclin C–CDK8 complex (P24863 whole entry partner, the tested form may be a part): as the sequence (P24863 whole entry partner) above
Sequence of recombinant cyclin C–CDK19 (Q9BWU1 whole entry): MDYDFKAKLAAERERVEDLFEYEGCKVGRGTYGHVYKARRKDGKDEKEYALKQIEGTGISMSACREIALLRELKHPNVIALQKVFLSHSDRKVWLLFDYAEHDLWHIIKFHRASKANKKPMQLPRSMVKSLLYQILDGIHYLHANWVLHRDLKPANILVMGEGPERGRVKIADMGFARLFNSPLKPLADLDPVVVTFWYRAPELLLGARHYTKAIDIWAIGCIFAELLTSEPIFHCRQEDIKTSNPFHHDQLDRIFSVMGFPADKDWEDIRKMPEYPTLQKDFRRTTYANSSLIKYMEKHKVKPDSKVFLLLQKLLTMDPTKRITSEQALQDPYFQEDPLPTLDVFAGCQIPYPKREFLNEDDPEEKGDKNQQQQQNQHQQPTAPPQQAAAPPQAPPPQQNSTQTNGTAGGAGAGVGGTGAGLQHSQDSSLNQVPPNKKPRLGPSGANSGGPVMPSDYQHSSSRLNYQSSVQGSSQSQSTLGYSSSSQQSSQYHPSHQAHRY
Sequence of recombinant cyclin C–CDK19 (P24863 whole entry partner): as the sequence (P24863 whole entry partner) above
Sequence of PI3KCG (P48736 whole entry): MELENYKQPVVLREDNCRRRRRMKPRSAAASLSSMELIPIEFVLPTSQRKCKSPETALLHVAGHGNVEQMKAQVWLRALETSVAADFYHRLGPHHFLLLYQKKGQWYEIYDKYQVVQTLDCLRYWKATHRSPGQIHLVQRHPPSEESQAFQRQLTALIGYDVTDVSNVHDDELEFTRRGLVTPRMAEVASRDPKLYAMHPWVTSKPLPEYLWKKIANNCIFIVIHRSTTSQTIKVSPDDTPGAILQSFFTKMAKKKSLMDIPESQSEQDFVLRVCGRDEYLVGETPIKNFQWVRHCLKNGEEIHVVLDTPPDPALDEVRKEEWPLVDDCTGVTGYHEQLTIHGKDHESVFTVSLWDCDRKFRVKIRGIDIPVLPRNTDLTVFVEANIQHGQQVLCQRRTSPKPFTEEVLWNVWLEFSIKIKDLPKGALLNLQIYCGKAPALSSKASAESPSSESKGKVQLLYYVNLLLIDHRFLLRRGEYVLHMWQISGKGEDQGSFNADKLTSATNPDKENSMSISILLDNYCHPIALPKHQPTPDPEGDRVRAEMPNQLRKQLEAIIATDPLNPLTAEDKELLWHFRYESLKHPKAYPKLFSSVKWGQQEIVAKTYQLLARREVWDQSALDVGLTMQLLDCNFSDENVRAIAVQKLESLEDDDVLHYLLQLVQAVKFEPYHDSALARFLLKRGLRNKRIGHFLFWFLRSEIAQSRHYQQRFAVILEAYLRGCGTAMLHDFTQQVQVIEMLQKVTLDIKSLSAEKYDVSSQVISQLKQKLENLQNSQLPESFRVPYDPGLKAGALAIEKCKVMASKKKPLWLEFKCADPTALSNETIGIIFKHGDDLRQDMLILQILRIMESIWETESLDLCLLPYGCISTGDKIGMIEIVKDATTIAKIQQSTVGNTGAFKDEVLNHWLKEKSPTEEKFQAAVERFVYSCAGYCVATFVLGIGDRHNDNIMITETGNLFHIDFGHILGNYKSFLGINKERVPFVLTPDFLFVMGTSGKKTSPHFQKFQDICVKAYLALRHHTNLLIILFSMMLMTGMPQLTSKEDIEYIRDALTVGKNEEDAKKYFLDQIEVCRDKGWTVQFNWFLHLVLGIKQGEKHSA

Row | SMILES | IL-10 production [1] | NF-κB reporter activation (NF-κB) | STAT1–STAT2 reporter activity (STAT1–STAT2) | IL-10 upregulation in Ccnc Δ/Δ BMDCs [7] | IL-10 production [7] | IL-10 upregulation in Ccnc f/f BMDCs [7] | Il10 mRNA levels (Il10 mRNA) | further results
1 | CC1CCc2nc(N)c(C#N)c(-c3cccnc3)c2C1 (stereo not drawn) [BRD6989] | upregulated IL-10 | suppressed NF-κB activation | suppressed induction of STAT1–STAT2 activity | failed to upregulate IL-10 | greater fold-increase in IL-10 production | remained intact | sustained increase beginning at 4 h and extending to 24 h | IL-10 production [2]: increased IL-10 production; cell viability ([3]; 48 h pretreatment, zymosan A 18 h): modestly reducing cell viability; production of IL-1β ([3]; zymosan A): largely unchanged; production of IL-12p40 ([3]; zymosan A): largely unchanged; production of TNFα ([3]; zymosan A): largely unchanged; zymosan A–induced release of IL-6 ([3]; zymosan A): suppressed; IC50 [4]: ~500 nM; IC50 [5]: > 30000 nM; IC50 [6]: ~200 nM; kinase profiling hit, PI3KCG (PI3KCG): secondary targets; IFNγ-induced phosphorylation of STAT1 at Ser727 (STAT1): inhibited; JAK-mediated phosphorylation of STAT1 Tyr701 (STAT1): did not affect; kinase profiling hit, PI3KC2A (PI3KC2A): secondary targets
2 | Cn1ncc2cc(-c3cnc(N)c(Cl)c3N3CCC4(CCNC4=O)CC3)ccc21 [CCT251921] | recapitulated the IL-10 potentiating activity of BRD6989 |  |  |  | recapitulated the IL-10 potentiating activity of BRD6989 |  |  | 
3 | COc1ccc(N(C(=O)Nc2c(C)cccc2C)c2cc(Nc3ccc(N4CCN(C)CC4)cc3)ncn2)c(OC)c1 [HG-9-91-01, reference compound] |  |  |  |  |  |  | elevated Il10 mRNA during the first 2 h | 
4 | CN(C)C/C=C/C(=O)Nc1ccc(C(=O)Nc2cccc(Nc3ncc(Cl)c(-c4c[nH]c5ccccc45)n3)c2)cc1 [THZ-1] |  |  |  |  | not enhanced |  |  | 
5 | CN(C)[C@H]1C[C@@]23CC[C@@]4(O2)C(=CC[C@]2(C)C(c5ccc6ccncc6c5)=CC[C@H]24)C=C3[C@@H](O)[C@@H]1O [dCA, Δ^16-cortistatin A] | recapitulated the IL-10 potentiating activity of BRD6989 | suppressed NF-κB activation | suppressed induction of STAT1–STAT2 activity | failed to upregulate IL-10 | recapitulated the IL-10 potentiating activity of BRD6989 | remained intact |  | activating phosphorylation of c-Jun on Ser63 (c-Jun): only moderately delayed; phosphorylation of c-Jun Ser243 (c-Jun): dramatically reduced phosphorylation; c-Jun Ser243 phosphorylation by recombinant cyclin C–CDK8 [8]: concentration-dependent suppression
